pEC50, pIC50, pKi: −log10 of the molar value.
How the values were obtained:
[1] = molecular target: T1, Metabotropic glutamate receptor 2 (Homo sapiens, UniProt Q14416); assay: Agonist activity at wild type human recombinant mGlu2 receptor expressed in AV12 cells assessed as stimulation of Ca2+ mobilization after 1 hr by FLIPR assay; assay type: functional, cell-based
[2] = molecular target: Metabotropic glutamate receptor 8 (Homo sapiens, UniProt O00222); assay: Antagonist activity at human recombinant mGlu8 receptor expressed in AV12 cells assessed as inhibition of glutamate-stimulated Ca2+ mobilization after 1 hr by FLIPR assay; assay type: functional, cell-based
[3] = Drug level in Sprague-Dawley rat cerebrospinal fluid at 1 mg/kg, ip after 4 hrs; assay type: ADME, organism-based; conditions: read-out: Drug uptake
How it was run: (§1)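 Male Sprague–Dawley rats received single ip doses of 1, 3 or 10 mg/kg. Cerebrospinal fluid and plasma levels were determined at 0.5, 1 and 4 h. Mean csf concentration (nM ± SEM) is reported.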

[4] = Half life in Sprague-Dawley rat at 1 mg/kg, iv; assay type: ADME, organism-based; conditions: in vivo
How it was run: (§2)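 Fasted male Sprague–Dawley rats (~250 g) received a single dose of compound dissolved in water and adjusted to pH 7–7.5 with NaOH, given iv, by oral gavage or ip. Serial blood samples (11–12 per rat) were drawn from a jugular vein catheter into EDTA and kept frozen. Plasma was mixed with methanol:water (1:1) containing an analogue internal standard for analysis. Mean plasma parameters are reported.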

[5] = molecular target: Metabotropic glutamate receptor 3 (Homo sapiens, UniProt Q14832, Q306L); assay: Agonist activity at human recombinant mGlu3 receptor Q306L mutant expressed in AV12 cells assessed as stimulation of Ca2+ mobilization after 1 hr by FLIPR assay; assay type: functional, cell-based
[6] = molecular target: T1, Metabotropic glutamate receptor 2; assay: Agonist activity at human recombinant mGlu2 receptor expressed in AV12 cells assessed as stimulation of Ca2+ mobilization after 1 hr by FLIPR assay; assay type: functional, cell-based
[7] = Drug level in Sprague-Dawley rat cerebrospinal fluid at 10 mg/kg, ip after 0.5 hrs; assay type: ADME, organism-based; conditions: read-out: Drug uptake; how it was run: as §1
[8] = Plasma concentration in Sprague-Dawley rat at 3 mg/kg, ip after 0.5 hrs; assay type: ADME, organism-based
How it was run: (§3)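 Separate experiment: single ip doses of 1, 3 and 10 mg/kg to rats, compound in water adjusted to pH 7–7.5 with NaOH; plasma (with csf) sampled at 0.5, 1 and 4 h; mean plasma concentrations ± SEM reported.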

[9] = Bioavailability in Sprague-Dawley rat at 1 mg/kg, ip; assay type: ADME, organism-based; conditions: in vivo; how it was run: as §2
[10] = molecular target: T2, Metabotropic glutamate receptor 7 (Homo sapiens, UniProt Q14831); assay: Agonist activity at human recombinant mGlu7 receptor expressed in AV12 cells assessed as stimulation of Ca2+ mobilization after 1 hr by FLIPR assay; assay type: functional, cell-based
[11] = Plasma concentration in Sprague-Dawley rat at 10 mg/kg, ip after 0.5 hrs; assay type: ADME, organism-based; how it was run: as §3
[12] = Drug level in Sprague-Dawley rat cerebrospinal fluid at 1 mg/kg, ip after 1 hr; assay type: ADME, organism-based; conditions: read-out: Drug uptake; how it was run: as §1
[13] = AUC (0 to 24 hrs) in Sprague-Dawley rat at 5 mg/kg, po; assay type: ADME, organism-based; design: time < 24 hr, dose 5 mg/kg, route oral; conditions: in vivo; how it was run: as §2
[14] = molecular target: T3, Metabotropic glutamate receptor 3 (Homo sapiens, UniProt Q14832); assay: Antagonist activity at human recombinant mGlu3 receptor expressed in AV12 cells assessed as inhibition of glutamate-stimulated Ca2+ mobilization after 1.5 hrs by FLIPR assay; assay type: functional, cell-based
[15] = Plasma concentration in Sprague-Dawley rat at 10 mg/kg, ip after 4 hrs; assay type: ADME, organism-based; how it was run: as §3
[16] = Tmax in Sprague-Dawley rat at 5 mg/kg, po; assay type: ADME, organism-based; conditions: in vivo
How it was run: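 Compound dissolved in water, pH adjusted to 7–7.5 with NaOH; single dose to fasted male Sprague–Dawley rats (~250 g) by oral gavage, intravenous or intraperitoneal route. Serial blood (11–12 samples per rat) from jugular vein catheter into EDTA tubes, centrifuged, frozen; 25 µL plasma mixed with methanol:water (1:1) containing analogue internal standard.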

[17] = molecular target: Voltage-gated inwardly rectifying potassium channel KCNH2 (Homo sapiens, UniProt Q12809); assay: Inhibition of human ERG at 10 uM
[18] = Bioavailability in Sprague-Dawley rat at 3 mg/kg, ip; assay type: ADME, organism-based; conditions: in vivo; how it was run: as §2
[19] = AUC (0 to 24 hrs) in Sprague-Dawley rat at 1 mg/kg, ip; assay type: ADME, organism-based; design: dose 1 mg/kg, time < 24 hr, route intraperitoneal; conditions: in vivo; how it was run: as §2
[20] = Bioavailability in Sprague-Dawley rat at 10 mg/kg, ip; assay type: ADME, organism-based; conditions: in vivo; how it was run: as §2
[21] = Cmax in Sprague-Dawley rat at 1 mg/kg, iv; assay type: ADME, organism-based; design: dose 1 mg/kg, route intravenous; conditions: in vivo; how it was run: as §2
[22] = Cmax in Sprague-Dawley rat at 3 mg/kg, ip; assay type: ADME, organism-based; design: dose 3 mg/kg, route intraperitoneal; conditions: in vivo; how it was run: as §2
[23] = Metabolic stability of the compound in rat hepatocytes assessed as loss of compound at 2 uM; assay type: ADME, cell-based, Hepatocyte; conditions: read-out: Drug degradation
How it was run: (§4)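 Hepatocytes from mouse, rat, dog and human; compound tested at 2 µM; percent loss of parent compound measured.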

[24] = molecular target: Metabotropic glutamate receptor 2 (Homo sapiens, UniProt Q14416, E273D); assay: Agonist activity at human recombinant mGlu2 receptor E273D mutant expressed in AV12 cells assessed as stimulation of Ca2+ mobilization after 1 hr by FLIPR assay; assay type: functional, cell-based
[25] = molecular target: Metabotropic glutamate receptor 5 (Homo sapiens, UniProt P41594); assay: Agonist activity at human recombinant mGlu5 receptor expressed in AV12 cells assessed as stimulation of Ca2+ mobilization after 1 hr by FLIPR assay; assay type: functional, cell-based
[26] = Plasma concentration in Sprague-Dawley rat at 3 mg/kg, ip after 4 hrs; assay type: ADME, organism-based; how it was run: as §3
[27] = Cmax in Sprague-Dawley rat at 5 mg/kg, po; assay type: ADME, organism-based; design: dose 5 mg/kg, route oral; conditions: in vivo; how it was run: as §2
[28] = molecular target: T3, Metabotropic glutamate receptor 3; assay: Displacement of [3H]-459477 from human recombinant mGlu3 receptor expressed in AV12 cells after 90 mins by liquid scintillation counting; assay type: cell-based
[29] = molecular target: T1, Metabotropic glutamate receptor 2; assay: Agonist activity at human recombinant mGlu2 receptor expressed in AV12 cells assessed as inhibition of forskolin-stimulated cAMP production after 20 min by fluorescence assay
[30] = Metabolic stability of the compound in mouse hepatocytes assessed as loss of compound at 2 uM; assay type: ADME, cell-based, Hepatocyte; conditions: read-out: Drug degradation; how it was run: as §4
[31] = Cmax in Sprague-Dawley rat at 1 mg/kg, ip; assay type: ADME, organism-based; design: dose 1 mg/kg, route intraperitoneal; conditions: in vivo; how it was run: as §2
[32] = Drug level in Sprague-Dawley rat cerebrospinal fluid at 3 mg/kg, ip after 1 hr; assay type: ADME, organism-based; conditions: read-out: Drug uptake; how it was run: as §1
[33] = molecular target: Metabotropic glutamate receptor 3 (Homo sapiens, UniProt Q14832, D279E); assay: Agonist activity at human recombinant mGlu3 receptor D279E mutant expressed in AV12 cells assessed as stimulation of Ca2+ mobilization after 1 hr by FLIPR assay; assay type: functional, cell-based
[34] = molecular target: Metabotropic glutamate receptor 2 (Homo sapiens, UniProt Q14416, E273D/L300Q); assay: Agonist activity at human recombinant mGlu2 receptor E273D and L300Q mutant expressed in AV12 cells assessed as stimulation of Ca2+ mobilization after 1 hr by FLIPR assay; assay type: functional, cell-based
[35] = Plasma concentration in Sprague-Dawley rat at 1 mg/kg, ip after 1 hr; assay type: ADME, organism-based; how it was run: as §3
[36] = molecular target: T2, Metabotropic glutamate receptor 7; assay: Antagonist activity at human recombinant mGlu7 receptor expressed in AV12 cells assessed as inhibition of glutamate-stimulated Ca2+ mobilization after 1 hr by FLIPR assay; assay type: functional, cell-based
[37] = Half life in Sprague-Dawley rat at 3 mg/kg, ip; assay type: ADME, organism-based; conditions: in vivo; how it was run: as §2

T1 sequence (Q14416 whole entry): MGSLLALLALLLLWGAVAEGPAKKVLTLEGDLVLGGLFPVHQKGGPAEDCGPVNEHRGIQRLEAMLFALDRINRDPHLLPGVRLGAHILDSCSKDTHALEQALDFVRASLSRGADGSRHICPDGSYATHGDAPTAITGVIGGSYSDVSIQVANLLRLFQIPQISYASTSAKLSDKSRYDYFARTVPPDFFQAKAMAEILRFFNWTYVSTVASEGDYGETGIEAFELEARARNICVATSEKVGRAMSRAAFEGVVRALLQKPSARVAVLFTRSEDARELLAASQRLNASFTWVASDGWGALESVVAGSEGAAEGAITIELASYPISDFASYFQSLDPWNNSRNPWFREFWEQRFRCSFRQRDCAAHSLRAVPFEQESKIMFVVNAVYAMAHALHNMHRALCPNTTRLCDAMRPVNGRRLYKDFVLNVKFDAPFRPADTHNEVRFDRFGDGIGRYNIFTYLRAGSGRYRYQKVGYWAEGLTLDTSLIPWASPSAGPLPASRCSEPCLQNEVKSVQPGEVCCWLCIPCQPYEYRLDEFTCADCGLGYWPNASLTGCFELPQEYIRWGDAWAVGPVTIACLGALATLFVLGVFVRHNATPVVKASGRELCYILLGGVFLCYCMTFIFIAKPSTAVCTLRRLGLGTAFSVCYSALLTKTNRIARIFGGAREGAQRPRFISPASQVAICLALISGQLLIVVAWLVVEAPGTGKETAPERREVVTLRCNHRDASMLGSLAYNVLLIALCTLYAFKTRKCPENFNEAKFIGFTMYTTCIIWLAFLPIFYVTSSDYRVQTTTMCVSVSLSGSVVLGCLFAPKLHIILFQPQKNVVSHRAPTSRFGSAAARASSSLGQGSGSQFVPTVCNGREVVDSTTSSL
T3 sequence (Q14832 whole entry): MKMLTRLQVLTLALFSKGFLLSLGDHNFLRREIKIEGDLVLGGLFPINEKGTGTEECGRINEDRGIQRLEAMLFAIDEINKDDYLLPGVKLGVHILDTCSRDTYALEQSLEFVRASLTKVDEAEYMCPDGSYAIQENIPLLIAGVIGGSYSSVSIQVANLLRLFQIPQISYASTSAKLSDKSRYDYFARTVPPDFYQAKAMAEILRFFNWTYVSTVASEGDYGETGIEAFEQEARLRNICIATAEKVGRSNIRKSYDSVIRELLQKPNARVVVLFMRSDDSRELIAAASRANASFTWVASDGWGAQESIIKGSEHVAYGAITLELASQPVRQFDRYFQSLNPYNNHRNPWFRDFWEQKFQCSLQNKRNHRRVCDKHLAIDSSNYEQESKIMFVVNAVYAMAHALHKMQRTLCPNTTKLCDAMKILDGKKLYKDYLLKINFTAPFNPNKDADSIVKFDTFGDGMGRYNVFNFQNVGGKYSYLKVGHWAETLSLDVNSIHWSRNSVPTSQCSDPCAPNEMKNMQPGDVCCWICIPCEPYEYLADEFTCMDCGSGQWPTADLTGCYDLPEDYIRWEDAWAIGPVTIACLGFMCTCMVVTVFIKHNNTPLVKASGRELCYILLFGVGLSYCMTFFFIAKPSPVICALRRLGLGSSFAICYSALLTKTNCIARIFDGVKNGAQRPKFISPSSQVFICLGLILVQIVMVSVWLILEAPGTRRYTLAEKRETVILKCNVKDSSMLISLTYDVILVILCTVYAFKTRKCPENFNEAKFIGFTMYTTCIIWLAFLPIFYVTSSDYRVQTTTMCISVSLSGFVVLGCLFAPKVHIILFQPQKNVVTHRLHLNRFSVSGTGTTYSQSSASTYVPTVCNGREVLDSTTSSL
T2 sequence (Q14831 whole entry): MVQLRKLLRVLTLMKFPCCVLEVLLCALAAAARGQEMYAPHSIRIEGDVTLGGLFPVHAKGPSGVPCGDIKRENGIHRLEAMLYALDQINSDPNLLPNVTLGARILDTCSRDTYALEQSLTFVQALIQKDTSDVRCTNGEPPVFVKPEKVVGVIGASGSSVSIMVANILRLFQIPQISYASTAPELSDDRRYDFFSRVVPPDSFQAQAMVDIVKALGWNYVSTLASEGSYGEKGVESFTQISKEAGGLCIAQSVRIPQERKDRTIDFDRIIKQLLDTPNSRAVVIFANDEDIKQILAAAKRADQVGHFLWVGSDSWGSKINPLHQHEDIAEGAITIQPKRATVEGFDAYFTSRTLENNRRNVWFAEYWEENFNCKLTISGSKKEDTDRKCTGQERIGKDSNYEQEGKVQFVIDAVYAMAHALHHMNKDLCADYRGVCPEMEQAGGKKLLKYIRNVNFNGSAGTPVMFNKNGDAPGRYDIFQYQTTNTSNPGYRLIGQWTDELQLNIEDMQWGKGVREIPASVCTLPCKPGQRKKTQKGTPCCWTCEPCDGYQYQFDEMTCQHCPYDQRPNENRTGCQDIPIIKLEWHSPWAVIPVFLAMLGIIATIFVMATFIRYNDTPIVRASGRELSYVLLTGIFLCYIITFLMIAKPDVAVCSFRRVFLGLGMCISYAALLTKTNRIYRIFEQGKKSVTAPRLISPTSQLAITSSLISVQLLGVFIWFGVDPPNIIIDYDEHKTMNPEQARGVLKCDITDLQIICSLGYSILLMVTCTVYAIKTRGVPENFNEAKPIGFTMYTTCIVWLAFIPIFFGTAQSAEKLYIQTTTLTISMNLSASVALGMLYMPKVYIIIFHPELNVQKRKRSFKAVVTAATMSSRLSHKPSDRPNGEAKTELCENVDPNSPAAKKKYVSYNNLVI
Sequence of Metabotropic glutamate receptor 2 (Homo sapiens, UniProt Q14416, E273D) (Q14416 19-872 E273D limits assumed): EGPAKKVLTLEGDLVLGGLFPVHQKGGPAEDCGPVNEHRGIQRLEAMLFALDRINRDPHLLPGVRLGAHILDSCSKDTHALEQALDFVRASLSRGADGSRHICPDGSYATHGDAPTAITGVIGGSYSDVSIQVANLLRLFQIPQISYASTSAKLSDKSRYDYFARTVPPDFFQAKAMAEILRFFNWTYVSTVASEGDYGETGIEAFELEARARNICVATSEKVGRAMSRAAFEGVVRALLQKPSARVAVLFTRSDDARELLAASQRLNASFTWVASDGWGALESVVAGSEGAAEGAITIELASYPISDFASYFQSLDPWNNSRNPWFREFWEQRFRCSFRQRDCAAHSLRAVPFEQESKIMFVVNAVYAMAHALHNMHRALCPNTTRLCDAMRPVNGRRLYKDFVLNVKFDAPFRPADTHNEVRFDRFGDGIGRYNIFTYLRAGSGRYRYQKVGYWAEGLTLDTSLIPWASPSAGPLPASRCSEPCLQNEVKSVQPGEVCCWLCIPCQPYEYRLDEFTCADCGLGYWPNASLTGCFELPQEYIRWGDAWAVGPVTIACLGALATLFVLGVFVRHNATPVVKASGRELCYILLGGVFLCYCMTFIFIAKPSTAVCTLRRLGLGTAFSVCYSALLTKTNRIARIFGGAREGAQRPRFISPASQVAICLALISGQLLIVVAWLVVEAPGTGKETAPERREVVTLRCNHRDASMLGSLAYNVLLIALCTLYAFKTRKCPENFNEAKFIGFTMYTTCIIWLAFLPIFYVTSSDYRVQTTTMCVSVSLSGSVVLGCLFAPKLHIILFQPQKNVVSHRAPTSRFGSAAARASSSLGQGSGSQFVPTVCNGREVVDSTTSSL
Sequence of Voltage-gated inwardly rectifying potassium channel KCNH2 (Q12809 whole entry): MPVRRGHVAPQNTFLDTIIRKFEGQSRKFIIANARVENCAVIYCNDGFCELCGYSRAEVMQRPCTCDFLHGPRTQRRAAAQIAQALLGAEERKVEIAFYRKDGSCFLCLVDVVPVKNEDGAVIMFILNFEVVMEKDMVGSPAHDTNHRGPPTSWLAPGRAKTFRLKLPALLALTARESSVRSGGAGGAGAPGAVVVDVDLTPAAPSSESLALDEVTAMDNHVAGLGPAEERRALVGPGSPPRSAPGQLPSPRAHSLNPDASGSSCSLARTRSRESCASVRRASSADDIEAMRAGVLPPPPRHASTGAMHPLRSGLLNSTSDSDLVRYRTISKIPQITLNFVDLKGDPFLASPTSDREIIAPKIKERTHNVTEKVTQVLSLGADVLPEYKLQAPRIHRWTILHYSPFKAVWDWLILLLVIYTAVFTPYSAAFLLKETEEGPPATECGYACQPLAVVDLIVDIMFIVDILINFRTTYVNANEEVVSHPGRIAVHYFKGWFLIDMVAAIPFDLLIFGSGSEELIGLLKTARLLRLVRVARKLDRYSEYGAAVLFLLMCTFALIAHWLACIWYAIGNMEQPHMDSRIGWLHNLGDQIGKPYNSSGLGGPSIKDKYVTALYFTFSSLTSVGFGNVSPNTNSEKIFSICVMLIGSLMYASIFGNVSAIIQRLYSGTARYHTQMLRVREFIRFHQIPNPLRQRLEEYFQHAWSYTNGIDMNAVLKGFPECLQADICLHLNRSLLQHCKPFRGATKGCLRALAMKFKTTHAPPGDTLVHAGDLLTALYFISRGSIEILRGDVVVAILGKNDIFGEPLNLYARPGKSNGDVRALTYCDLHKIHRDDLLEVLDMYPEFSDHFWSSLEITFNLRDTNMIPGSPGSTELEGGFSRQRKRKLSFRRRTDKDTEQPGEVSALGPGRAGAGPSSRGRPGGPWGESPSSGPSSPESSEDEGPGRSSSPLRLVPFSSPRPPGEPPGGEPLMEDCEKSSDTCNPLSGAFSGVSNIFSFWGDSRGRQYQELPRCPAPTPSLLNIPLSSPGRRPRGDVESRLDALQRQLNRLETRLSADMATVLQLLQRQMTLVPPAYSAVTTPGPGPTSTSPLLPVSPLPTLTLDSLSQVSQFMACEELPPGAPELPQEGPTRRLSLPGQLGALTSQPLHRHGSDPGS
Sequence of Metabotropic glutamate receptor 2 (Homo sapiens, UniProt Q14416, E273D/L300Q) (Q14416 19-872 E273D/L300Q limits assumed): as the sequence (Q14416 19-872 E273D limits assumed) above, with L282Q counted along it

Q: With `N[C@@]1(C(=O)O)C[C@@H](Sc2nc[nH]n2)[C@H]2[C@H](C(=O)O)[C@H]21` as the molecule, how does the pEC50 [1] read?
A: 7.70

Q: What about the pIC50 [2] of the same molecule?
A: < 4.90

Q: What about the concentration at 4 h [3] of the same molecule?
A: 0.0097 µM

Q: And the half-life [4]?
A: 3.3 h

Q: What about the pEC50 [5] of the same molecule?
A: 5.55

Q: What about the pEC50 [6] of the same molecule?
A: 7.68

Q: What about the concentration at 0.5 h [7] of the same molecule?
A: 0.235 µM

Q: What about the concentration at 0.5 h [8] of the same molecule?
A: 10.1 µM

Q: What about the bioavailability [9] of the same molecule?
A: 122%

Q: And the pEC50 [10]?
A: < 4.60

Q: What about the concentration at 0.5 h [11] of the same molecule?
A: 40.1 µM

Q: What about the concentration at 1 h [12] of the same molecule?
A: 0.0399 µM

Q: What about the AUC(0-t) at 24 h [13] of the same molecule?
A: 1.01 µM·h

Q: And the pIC50 [14]?
A: 4.60

Q: And the concentration at 4 h [15]?
A: 3.02 µM

Q: What about the Tmax [16] of the same molecule?
A: 0.5 h

Q: What about the “inhibition (INH)” value [17] of the same molecule?
A: Not Active

Q: What about the bioavailability [18] of the same molecule?
A: 73%

Q: What about the AUC(0-t) at 24 h [19] of the same molecule?
A: 6.01 µM·h

Q: What about the bioavailability [20] of the same molecule?
A: 88%

Q: What about the Cmax [21] of the same molecule?
A: 9.54 µM

Q: And the Cmax [22]?
A: 8.05 µM

Q: And the metabolised at 2 µM [23]?
A: < 10%

Q: And the pEC50 [24]?
A: 7.33

Q: And the pEC50 [25]?
A: < 4.60

Q: And the concentration at 4 h [26]?
A: 0.7 µM

Q: And the Cmax [27]?
A: 0.22 µM

Q: What about the pKi [28] of the same molecule?
A: 6.81

Q: What about the pEC50 [29] of the same molecule?
A: 8.25

Q: And the metabolised at 2 µM [30]?
A: < 10%

Q: What about the Cmax [31] of the same molecule?
A: 4.92 µM

Q: And the concentration at 1 h [32]?
A: 0.0864 µM

Q: What about the pEC50 [33] of the same molecule?
A: 5.66

Q: And the pEC50 [34]?
A: 7.32

Q: What about the concentration at 1 h [35] of the same molecule?
A: 3.01 µM

Q: What about the pIC50 [36] of the same molecule?
A: < 4.90

Q: And the half-life [37]?
A: 3.2 h
